Bioassay records deposited in PubChem BioAssay by several laboratories.
ADAM17 inh = ADAM17 inhibitors, primary screen, biochemical, QFRET | Disintegrin and metalloproteinase domain-containing protein 17 (Homo sapiens), P78536 | recombinant ADAM17, EDANS/DABCYL FRET peptide cleavage | inhibition, % at 6.95 µM | 0.83% of 370,000 active | AID 720648, 2013;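 active means inhibition above the mean of compounds lying between control limits plus 3 SD, set per campaign, cut at about 8.5% in these data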;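 further: 0% = DMSO-only wells as the low control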
Target sequence (P78536 215-824 limits assumed): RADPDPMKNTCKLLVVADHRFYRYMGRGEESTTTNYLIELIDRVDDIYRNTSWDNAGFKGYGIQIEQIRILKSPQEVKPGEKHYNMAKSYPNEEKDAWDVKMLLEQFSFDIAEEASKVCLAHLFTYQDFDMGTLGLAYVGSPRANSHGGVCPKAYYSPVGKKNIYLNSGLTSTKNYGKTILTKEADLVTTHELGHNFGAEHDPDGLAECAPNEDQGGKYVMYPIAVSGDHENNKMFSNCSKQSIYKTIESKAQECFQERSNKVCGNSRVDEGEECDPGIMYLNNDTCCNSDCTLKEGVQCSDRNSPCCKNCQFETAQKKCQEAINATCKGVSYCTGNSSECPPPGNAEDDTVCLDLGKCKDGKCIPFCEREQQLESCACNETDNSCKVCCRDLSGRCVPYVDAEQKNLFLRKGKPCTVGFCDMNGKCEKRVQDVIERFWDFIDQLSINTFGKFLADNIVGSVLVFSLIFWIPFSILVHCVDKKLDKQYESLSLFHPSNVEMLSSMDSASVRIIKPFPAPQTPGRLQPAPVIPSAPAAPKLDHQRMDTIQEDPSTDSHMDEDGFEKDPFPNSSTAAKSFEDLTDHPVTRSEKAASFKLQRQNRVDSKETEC
MT1-MMP act inh = blockers of MT1-MMP proenzyme processing, primary screen, HT1080 RFP-PRO-GFP cells, GFP/RFP fluorescence. GFP/RFP ratio fluorescence, overnight; percent of plate control window, DMSO zero. GFP/RFP ratio change, % at 20 µM. 0.061% of 360,000 active. AID 651647, 2012;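 active means GFP/RFP ratio change of at least 30% with cell ATP level not reduced by more than half and red fluorescence within 50% of control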
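system = RFP-PRO-GFP reporter HT1080 cells | dosing = 20 µM single dose, 1% DMSO | timing = overnight cell settling, then overnight compound exposure, 37 °C, 5% CO2 | read-out basis = GFP/RFP fluorescence ratio | controls = DMSO and RFP-L50D-GFP cell wells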
DDE Tn7 FP inh = inhibitors of Tn7 peptide binding to fibrin DD(E), primary screen, biochemical, fluorescence polarization, human fibrin, Tn7 probe | 0.13% of 370,000 active | Fibrinogen beta chain (Homo sapiens), P02675 | FP displacement of FITC-Tn7 peptide from fibrin DD(E); 0% = median of compound wells per plate | inhibition, % at 8.3 µM;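 active means inhibition above the mean of compounds falling within the control limits plus 3 SD of them, cut at about 14% in these data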;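 further: 0% = plate median of compound wells and 100% = 10 µM Aha-Tn7 peptide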
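Assay system: human fibrin DD(E) protein / Input: 2 µM fibrin DD(E) / Benchmarks: high control of 10 µM Aha-Tn7 peptide / Measured by: fluorescence polarization of the labelled Tn7 tracer / Medium: Tris buffer with calcium and detergent, pH 7.8 / Timing: 10 min compound pre-incubation, 3 h probe incubation at room temperature / Repeats: one replicate per compound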
DDE Tn6 FP inh = inhibitors of Tn6 peptide binding to fibrin DD(E), primary screen, biochemical, fluorescence polarization, human fibrin, Tn6 probe; Fibrinogen beta chain (Homo sapiens), P02675; Fibrin DD(E) TRITC-Tn6 fluorescence polarization displacement; inhibition, % at 8.3 µM; 0.21% of 370,000 active;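 active means inhibition above a per-campaign cutoff: mean of compounds within control limits plus 3 SD, cut at about 15% in these data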;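 further: 0% = median of all compound wells on the plate and 100% = blocking peptide control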
ADAM10 inh = human ADAM10 inhibitors, primary screen, biochemical, QFRET, HTS | recombinant ADAM10, EDANS/DABCYL FRET peptide cleavage, 3 h | inhibition, % at 7 µM | 0.62% of 370,000 active | AID 720582, 2013;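 active means inhibition above a per-campaign cutoff equal to the mean of compounds falling between control-based bounds plus 3 SD, cut at about 20% in these data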;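 further: 0% = DMSO wells while the 100% control is not disclosed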
ADAM10 confirm = human ADAM10 inhibitors, confirmation, biochemical, QFRET, triplicate; ADAM10 QFRET peptide cleavage, EDANS fluorescence; inhibition, % at 6.95 µM; 1% of 2,100 active; shares compounds with ADAM10 inh; AID 743208, 2013;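 active means inhibition above about 20% chosen separately for each screening run, limit read from the data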;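 further: 0% = DMSO wells and 100% = marimastat wells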
ADAM17 counter = ADAM17 inhibitors, counter-screen for ADAM10 exosite inhibitor project, biochemical, QFRET, high throughput; AID 743214, 2013; 0.5% of 2,100 active; ADAM17 QFRET peptide cleavage, EDANS fluorescence; shares compounds with ADAM10 inh; inhibition, % at 6.95 µM;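 active means mean triplicate inhibition above the solvent-only control wells' mean plus 3 SD, cut at about 12% in these data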;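 further: 0% = DMSO wells and 100% = marimastat wells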
ADAM10 counter = ADAM10 inhibitors, counter-screen for ADAM17 exosite inhibitor project, biochemical, FRET, human ADAM10; AID 743256, 2014; recombinant ADAM10, EDANS/DABCYL FRET peptide cleavage, 3 h; inhibition, % at 6.95 µM; 47% of 2,900 active; shares compounds with ADAM17 inh;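 active means mean inhibition over the triplicate runs exceeds the activity threshold set in the earlier primary screen, cut at about 20% in these data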;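 further: 0% = DMSO wells and 100% = marimastat wells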
ADAM17 confirm = ADAM17 inhibitors, hit retest, confirmation, biochemical, QFRET peptide cleavage; recombinant ADAM17, EDANS/DABCYL QFRET peptide cleavage; 65% of 2,900 active; shares compounds with ADAM17 inh; inhibition, % at 6.95 µM;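 active means mean inhibition across replicates above the hit cutoff set in the primary screen, cut at about 8.5% in these data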;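 further: 0% = DMSO wells and 100% = marimastat wells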
Starred values were filed as active, the others as inactive; nt = no result given. In the library only some 1.6% were active in any assay of this set; here they are far more common.

SMILES | ADAM17 inh | MT1-MMP act inh | DDE Tn7 FP inh | DDE Tn6 FP inh | ADAM10 inh | ADAM10 confirm | ADAM17 counter | ADAM10 counter | ADAM17 confirm
CCc1ccc(NC(=O)C(C)OC(=O)c2ccc(NS(=O)(=O)c3ccc(C)c([N+](=O)[O-])c3)cc2)cc1 (configuration not stated) | 12* | 12 | 2 | 1 | 29* | 5 | 1 | 27* | 17*
CCN(CC)C(=O)COc1ccc(N(C)S(=O)(=O)c2ccc(NC(C)=O)cc2)cc1 | -2 | -1 | 6 | -6 | 0 | nt | nt | nt | nt
C#CCNC(=O)C[C@@H]1C(=O)N(CC=C)C2=CCCCC[C@]21C(=O)OC | 0 | nt | 4 | 1 | -4 | nt | nt | nt | nt
O=C(Nc1ccccc1)OCc1cc(-c2ccccc2Cl)on1 | 9.0* | -2 | 3 | 9 | 27* | 9 | 3 | 36* | 17*
O=C(Oc1ccc(OC(=O)c2ccco2)c(S(=O)(=O)c2ccc(Cl)cc2)c1)c1ccco1 | 8.8* | 1 | -2 | -13 | 26* | 4 | 2 | 20 | 9.7*
CCN(CC)S(=O)(=O)c1ccc(S(=O)(=O)Nc2ccc3c(c2)oc2ccccc23)cc1 | 14* | 7 | 2 | -2 | 32* | 9 | 3 | 47* | 25*
O=C(c1ccc(F)cc1)n1ccc2ccc(-c3ccc4ccn(Cc5ccccc5)c4c3)cc21 | -14 | nt | -3 | 9 | -46 | nt | nt | nt | nt
COc1cc(/C=N/NC(=O)COc2ccc(Cl)cc2)ccc1OS(=O)(=O)c1ccc(C)cc1 | 11* | -2 | 0 | 5 | 27* | 15 | 4 | 51* | 34*
COC[C@H]1O[C@]2(c3ccccc3)CO[C@H]1[C@@H](/C=C/c1ccccc1)C2 | -2 | nt | 10 | 12 | 3 | nt | nt | nt | nt
O=C(Nc1nc(-c2ccc3c(c2)OCO3)cs1)C1COc2ccccc2O1 (configuration not stated) | 6 | 3 | -1 | -3 | 12 | nt | nt | nt | nt
CC1CCCN(c2ccc(C(=O)Nc3ccc4c(c3)OCO4)cc2[N+](=O)[O-])C1 (configuration not stated) | 6 | 8 | 3 | -5 | 19 | nt | nt | nt | nt
Cc1cccc(-n2cc(CN(C)Cc3nccn3C)c(-c3cccc(F)c3)n2)c1 | 11* | -8 | -12 | -3 | 24* | 3 | 1 | 12 | 10*
COc1ccc(-n2c(Cc3cccs3)nnc2SCC(=O)Nc2ccc(OCc3ccccc3)cc2)cc1 | 11* | nt | -1 | 2 | 21* | 12 | 4 | 25* | 16*
O=c1cc(-c2ccc(O)cc2)oc2cc(O)cc(O)c12 | -3 | -15 | -2 | -16 | -7 | nt | nt | nt | nt
COC(=O)c1cc(NS(=O)(=O)c2ccc(N3CCC(C)CC3)c([N+](=O)[O-])c2)cc(C(=O)OC)c1 | 13* | 2 | -5 | -6 | 28* | 5 | 3 | 26* | 17*
Cc1ccc(-n2c(Cc3cccs3)nnc2SCC(=O)Nc2ccc(F)c(F)c2)cc1 | nt | -5 | nt | nt | nt | nt | nt | nt | nt
CCOC(=O)[C@@H]1[C@H]2COc3ccc(Br)cc3[C@@H]2N2C(=O)N(c3ccc(C)cc3)C(=O)[C@@]12C | -1 | 0 | 5 | 3 | 14 | nt | nt | nt | nt
CCOC(OCC)P(=O)(CNC(c1ccccc1)(c1ccccc1)c1ccccc1)OCC (configuration not stated) | 3 | nt | -5 | 0 | 12 | nt | nt | nt | nt
O=C(CSc1nnc(-c2cccs2)n1Cc1ccco1)Nc1ccc(Oc2ccccc2)cc1 | 8.7* | nt | -5 | -5 | 21* | 13 | 5 | 28* | 14*
Cc1cc(=O)n2[nH]c(=O)c(N=Nc3ccccc3)c2[nH]1 | 1 | 7 | -1 | -6 | 5 | nt | nt | nt | nt
O=C(CSc1nnc(-c2ccccc2)n1Cc1ccco1)Nc1ccc(OCc2ccccc2)cc1 | 10.0* | nt | -7 | -9 | 37* | 5 | 0 | 21* | 14*
CN(CC(=O)Nc1cccc(F)c1)C(=O)c1cccc(S(=O)(=O)N2CCN(c3ccc(F)cc3)CC2)c1 | 15* | -2 | 0 | 0 | 20* | 3 | 1 | 23* | 10*
COC(=O)c1cccc(NC(=O)c2ccc(S(=O)(=O)N(C)c3ccccc3OC)cc2)c1 | 3 | -3 | 2 | -7 | 12 | nt | nt | nt | nt
COCC1CN(CCc2ccc(F)cc2)S(=O)(=O)c2c(F)cccc2O1 (configuration not stated) | -2 | nt | 7 | 0 | -7 | nt | nt | nt | nt
Cc1ccc(C(=O)Nc2ccc3c(c2)OCO3)cc1S(=O)(=O)N1CCCC1 | 0 | -1 | 9 | -7 | 4 | nt | nt | nt | nt
CCc1nc2ccc(C(=O)Nc3cccc(NS(C)(=O)=O)c3)cn2c1N(CC)Cc1cccc(Br)c1 | 15* | 1 | -2 | -7 | 36* | 9 | 3 | 23* | 13*
COc1ccc2c(c1)c(CC(=O)Nc1ccc(C(C)=O)cc1)c(C)n2C(=O)c1ccc(Cl)cc1 | 12* | -6 | -1 | -11 | 24* | 15 | 5 | 30* | 18*
Cc1sc2nc(COC(=O)CNC(=O)c3ccccc3Cl)[nH]c(=O)c2c1C | 4 | nt | 1 | 11 | 9 | nt | nt | nt | nt
O=C(/C=C/c1ccccc1O)c1ccccc1 | -11 | -1 | -4 | -5 | -35 | nt | nt | nt | nt
CCc1nc2ccc(C(=O)Nc3cccc(OC)c3)cn2c1N(CC)Cc1cccc(Br)c1 | 11* | -3 | 0 | -2 | 22* | 12 | 3 | 27* | 12*
